# Where “and” joins values, the source holds several entries; their conditions need not be identical. Equal values may be shown once.
# Test system: Fibroblast
# Experiment: Multiplex assay against human fibroblast
# Format: toxicity, cell-based
# In short: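 Tubulin, mitochondrial-mass and membrane-permeability phenotypes are per cents of healthy-nucleus cells. Cells were gated by CellPathfinder machine learning into Hoechst high-intensity objects or normal cells, normal cells into healthy, pyknosed or fragmented nuclei, and pyknosed cells into mitotic or apoptotic. Before that, live cells stained at seeding with Hoechst33342, BioTracker Green Microtubule Cytoskeleton Dye, MitoTracker Red and Annexin V Alexa Fluor 680 were imaged on a CQ1 microscope at 37°C and 5% CO2 after compound addition.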
# [1] = 12 h, 1 µM, compound concentration 1 uM
# [2] = 12 h, 10 µM, compound concentration 10 uM
# [3] = 24 h, 1 µM, compound concentration 1 uM
# [4] = 24 h, 10 µM, compound concentration 10 uM
# [5] = 48 h, 1 µM, compound concentration 1 uM
# [6] = 48 h, 10 µM, compound concentration 10 uM
smiles,measurement,setting,value
CCC(=N\O)/C(C)=C/c1ccc(F)cc1 [A-079],Population Apoptotic (%),[1],15.91% and 23.08%
same,Population Fragmented Nuclei (%),[1],8.18% and 2.86%
same,Population Healthy Nuclei (%),[1],71.82% and 82.29%
same,Population Hoechst High Intensity Objects (%),[1],0%
same,Population Membrane Permeable-Phenotype (%),[1],3.16% and 4.86%
same,Population Mitochondria Different-Phenotype (%),[1],3.16% and 9.72%
same,Population Mitotic Cells (%),[1],84.09% and 76.92%
same,Population Normal (%),[1],100%
same,Population Pyknosed Nuclei (%),[1],20% and 14.86%
same,Population Tubulin-Different-Phenotype (%),[1],10.13% and 14.58%
same,Total Cell Count,[1],220 and 175
same,Population Apoptotic (%),[2],11.32% and 27.78%
same,Population Fragmented Nuclei (%),[2],6.99% and 5.71%
same,Population Healthy Nuclei (%),[2],64.52% and 81.43%
same,Population Hoechst High Intensity Objects (%),[2],0%
same,Population Membrane Permeable-Phenotype (%),[2],5.83% and 7.02%
same,Population Mitochondria Different-Phenotype (%),[2],5% and 9.65%
same,Population Mitotic Cells (%),[2],88.68% and 72.22%
same,Population Normal (%),[2],100%
same,Population Pyknosed Nuclei (%),[2],28.49% and 12.86%
same,Population Tubulin-Different-Phenotype (%),[2],13.33% and 21.93%
same,Total Cell Count,[2],186 and 140
same,Population Apoptotic (%),[3],15.15% and 10.53%
same,Population Fragmented Nuclei (%),[3],10% and 1.7%
same,Population Healthy Nuclei (%),[3],75.65% and 87.5%
same,Population Hoechst High Intensity Objects (%),[3],0%
same,Population Membrane Permeable-Phenotype (%),[3],2.3% and 3.25%
same,Population Mitochondria Different-Phenotype (%),[3],2.87% and 6.49%
same,Population Mitotic Cells (%),[3],84.85% and 89.47%
same,Population Normal (%),[3],100%
same,Population Pyknosed Nuclei (%),[3],14.35% and 10.8%
same,Population Tubulin-Different-Phenotype (%),[3],10.92% and 9.74%
same,Total Cell Count,[3],230 and 176
same,Population Apoptotic (%),[4],17.14% and 20.83%
same,Population Fragmented Nuclei (%),[4],8.85% and 6.62%
same,Population Healthy Nuclei (%),[4],72.92% and 77.48%
same,Population Hoechst High Intensity Objects (%),[4],0%
same,Population Membrane Permeable-Phenotype (%),[4],10.71% and 3.42%
same,Population Mitochondria Different-Phenotype (%),[4],7.86% and 4.27%
same,Population Mitotic Cells (%),[4],82.86% and 79.17%
same,Population Normal (%),[4],100%
same,Population Pyknosed Nuclei (%),[4],18.23% and 15.89%
same,Population Tubulin-Different-Phenotype (%),[4],19.29% and 19.66%
same,Total Cell Count,[4],192 and 151
same,Population Apoptotic (%),[5],46.15% and 36.36%
same,Population Fragmented Nuclei (%),[5],10.24% and 4.69%
same,Population Healthy Nuclei (%),[5],84.65% and 89.58%
same,Population Hoechst High Intensity Objects (%),[5],0%
same,Population Membrane Permeable-Phenotype (%),[5],0.47% and 4.65%
same,Population Mitotic Cells (%),[5],53.85% and 63.64%
same,Population Normal (%),[5],100%
same,Population Pyknosed Nuclei (%),[5],5.12% and 5.73%
same,Total Cell Count,[5],254 and 192
same,Population Apoptotic (%),[6],20% and 36.36%
same,Population Fragmented Nuclei (%),[6],12.33% and 5.62%
same,Population Healthy Nuclei (%),[6],80.82% and 87.5%
same,Population Hoechst High Intensity Objects (%),[6],0%
same,Population Membrane Permeable-Phenotype (%),[6],1.69% and 6.43%
same,Population Mitotic Cells (%),[6],80% and 63.64%
same,Population Normal (%),[6],100%
same,Population Pyknosed Nuclei (%),[6],6.85% and 6.88%
same,Population Tubulin-Different-Phenotype (%),[6],6.78% and 17.86%
same,Total Cell Count,[6],219 and 160
"CCCn1c(=O)c2[nH]c(C3CCCC3)nc2n(CCC)c1=O [1,3-DIPROPYL-8-CYCLOPENTYLXANTHINE [DPCPX]]",Population Apoptotic (%),[1],38% and 30%
same,Population Fragmented Nuclei (%),[1],10% and 25%
same,Population Healthy Nuclei (%),[1],73% and 46%
same,Population Hoechst High Intensity Objects (%),[1],3%
same,Population Membrane Permeable-Phenotype (%),[1],0% and 1%
same,Population Mitochondria Different-Phenotype (%),[1],1% and 10%
same,Population Mitotic Cells (%),[1],61% and 69%
same,Population Normal (%),[1],96%
same,Population Pyknosed Nuclei (%),[1],15% and 28%
same,Population Tubulin-Different-Phenotype (%),[1],29% and 50%
same,Total Cell Count,[1],175 and 156
same,Population Apoptotic (%),[2],58% and 25%
same,Population Fragmented Nuclei (%),[2],18% and 32%
same,Population Healthy Nuclei (%),[2],65% and 47%
same,Population Hoechst High Intensity Objects (%),[2],3% and 6%
same,Population Membrane Permeable-Phenotype (%),[2],0% and 12%
same,Population Mitochondria Different-Phenotype (%),[2],10% and 3%
same,Population Mitotic Cells (%),[2],41% and 75%
same,Population Normal (%),[2],96% and 93%
same,Population Pyknosed Nuclei (%),[2],17% and 20%
same,Population Tubulin-Different-Phenotype (%),[2],47% and 59%
same,Total Cell Count,[2],104 and 129
same,Population Apoptotic (%),[3],50% and 75%
same,Population Fragmented Nuclei (%),[3],13% and 30%
same,Population Healthy Nuclei (%),[3],77% and 48%
same,Population Hoechst High Intensity Objects (%),[3],2% and 3%
same,Population Membrane Permeable-Phenotype (%),[3],0% and 4%
same,Population Mitochondria Different-Phenotype (%),[3],2% and 12%
same,Population Mitotic Cells (%),[3],50% and 24%
same,Population Normal (%),[3],97% and 96%
same,Population Pyknosed Nuclei (%),[3],9% and 21%
same,Population Tubulin-Different-Phenotype (%),[3],30% and 54%
same,Total Cell Count,[3],177 and 159
same,Population Fragmented Nuclei (%),[4],17% and 35%
same,Population Healthy Nuclei (%),[4],61% and 40%
same,Population Hoechst High Intensity Objects (%),[4],3% and 6%
same,Population Membrane Permeable-Phenotype (%),[4],6% and 8%
same,Population Mitochondria Different-Phenotype (%),[4],9% and 4%
same,Population Mitotic Cells (%),[4],36% and 79%
same,Population Normal (%),[4],96% and 93%
same,Population Pyknosed Nuclei (%),[4],22% and 24%
same,Population Tubulin-Different-Phenotype (%),[4],49% and 63%
same,Total Cell Count,[4],104 and 125
same,Population Apoptotic (%),[5],72% and 47%
same,Population Fragmented Nuclei (%),[5],16% and 39%
same,Population Healthy Nuclei (%),[5],70% and 48%
same,Population Hoechst High Intensity Objects (%),[5],2% and 7%
same,Population Membrane Permeable-Phenotype (%),[5],0% and 5%
same,Population Mitotic Cells (%),[5],27% and 52%
same,Population Normal (%),[5],97% and 92%
same,Population Pyknosed Nuclei (%),[5],12%
same,Population Tubulin-Different-Phenotype (%),[5],35% and 55%
same,Total Cell Count,[5],182 and 170
same,Population Apoptotic (%),[6],57% and 50%
same,Population Fragmented Nuclei (%),[6],24% and 43%
same,Population Healthy Nuclei (%),[6],55% and 45%
same,Population Hoechst High Intensity Objects (%),[6],3% and 2%
same,Population Mitochondria Different-Phenotype (%),[6],13% and 8%
same,Population Mitotic Cells (%),[6],42% and 50%
same,Population Normal (%),[6],96% and 97%
same,Population Pyknosed Nuclei (%),[6],20% and 10%
same,Population Tubulin-Different-Phenotype (%),[6],50% and 78%
same,Total Cell Count,[6],98 and 136
CC[C@@H](C)Nc1nc(C)nc2c(-c3ccc(OC)nc3C)c(C)nn12 [PEXACERFONT],Population Apoptotic (%),[1],40% and 25%
same,Population Fragmented Nuclei (%),[1],12% and 32%
same,Population Healthy Nuclei (%),[1],66% and 44%
same,Population Hoechst High Intensity Objects (%),[1],1% and 2%
same,Population Mitochondria Different-Phenotype (%),[1],4%
same,Population Mitotic Cells (%),[1],60% and 75%
same,Population Normal (%),[1],98% and 97%
same,Population Pyknosed Nuclei (%),[1],20% and 24%
same,Population Tubulin-Different-Phenotype (%),[1],35% and 65%
same,Total Cell Count,[1],147 and 103
same,Population Apoptotic (%),[2],43% and 38%
same,Population Fragmented Nuclei (%),[2],15% and 21%
same,Population Healthy Nuclei (%),[2],55% and 40%
same,Population Hoechst High Intensity Objects (%),[2],2% and 8%
same,Population Membrane Permeable-Phenotype (%),[2],0% and 7%
same,Population Mitochondria Different-Phenotype (%),[2],19% and 9%
same,Population Mitotic Cells (%),[2],56% and 61%
same,Population Normal (%),[2],97% and 91%
same,Population Pyknosed Nuclei (%),[2],29% and 38%
same,Population Tubulin-Different-Phenotype (%),[2],62% and 68%
same,Total Cell Count,[2],143 and 147
same,Population Apoptotic (%),[3],52% and 47%
same,Population Fragmented Nuclei (%),[3],16% and 35%
same,Population Healthy Nuclei (%),[3],70% and 42%
same,Population Hoechst High Intensity Objects (%),[3],1% and 3%
same,Population Membrane Permeable-Phenotype (%),[3],0% and 20%
same,Population Mitochondria Different-Phenotype (%),[3],3% and 2%
same,Population Mitotic Cells (%),[3],47% and 52%
same,Population Normal (%),[3],98% and 96%
same,Population Pyknosed Nuclei (%),[3],13% and 22%
same,Population Tubulin-Different-Phenotype (%),[3],38% and 61%
same,Total Cell Count,[3],157 and 108
same,Population Apoptotic (%),[4],37% and 38%
same,Population Fragmented Nuclei (%),[4],16% and 18%
same,Population Healthy Nuclei (%),[4],56% and 47%
same,Population Hoechst High Intensity Objects (%),[4],1% and 7%
same,Population Mitochondria Different-Phenotype (%),[4],10% and 6%
same,Population Mitotic Cells (%),[4],62% and 61%
same,Population Normal (%),[4],98% and 92%
same,Population Pyknosed Nuclei (%),[4],27% and 33%
same,Population Tubulin-Different-Phenotype (%),[4],68% and 76%
same,Total Cell Count,[4],139 and 143
same,Population Apoptotic (%),[5],54% and 25%
same,Population Fragmented Nuclei (%),[5],15% and 40%
same,Population Healthy Nuclei (%),[5],69% and 45%
same,Population Hoechst High Intensity Objects (%),[5],8% and 1%
same,Population Mitochondria Different-Phenotype (%),[5],0% and 4%
same,Population Mitotic Cells (%),[5],45% and 75%
same,Population Normal (%),[5],91% and 98%
same,Population Pyknosed Nuclei (%),[5],15% and 14%
same,Population Tubulin-Different-Phenotype (%),[5],30% and 52%
same,Total Cell Count,[5],160 and 113
same,Population Apoptotic (%),[6],87% and 52%
same,Population Fragmented Nuclei (%),[6],23% and 32%
same,Population Healthy Nuclei (%),[6],53% and 50%
same,Population Hoechst High Intensity Objects (%),[6],3% and 4%
same,Population Membrane Permeable-Phenotype (%),[6],0% and 12%
same,Population Mitochondria Different-Phenotype (%),[6],14% and 9%
same,Population Normal (%),[6],96% and 95%
same,Population Pyknosed Nuclei (%),[6],22% and 16%
same,Population Tubulin-Different-Phenotype (%),[6],62% and 76%
same,Total Cell Count,[6],144 and 134

# From ChEMBL document CHEMBL5724801, “EUbOPEN Chemogenomics Library - Multiplex” (2024)
